Results published in PMC13322713 (Molecular imaging and biology, 2025).
“And” between values parts separate entries of the source, which are not always exact repeats. Equal entries are not always repeated.

Key:
[1] = Biodistribution in BxPC-3 tumor-bearing mice; type: in vivo; conditions: female, athymic nude, mouse, iv, 0.175 nmol per injection, total radioactivity
Outline: (§1)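 Female athymic nude mice, inoculated subcutaneously with 5 × 10^6 BxPC-3 cells in RPMI/Matrigel (1/1 v/v), used at ~0.5 cm tumor diameter (approx. 3 weeks). Isoflurane-anesthetized mice received the tail-vein radiotracer in PBS at 2.2–3.3 MBq, with mass held at 0.175 nmol by adding nonmetallated compound. Tissues collected 1, 2 and 4 h p.i. (n = 4 per time point), rinsed, γ-counted, and expressed as decay-corrected %ID/g, mean ± SD.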

[2] = tested on: BxPC-3 tumor-bearing mice; test: Biodistribution in BxPC-3 tumor-bearing mice; type: in vivo
Outline: as §1

[3] = tested on: pancreatic BxPC-3 (αvβ6 +) cells; test: Cell binding and internalization, BxPC-3 cells; type: cell-based
Outline: (§2)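 Cells cultured at 37 °C, 5% CO2 with 10% FBS and 1% PSG: puromycin-containing DMEM for the DX3 pair, RPMI for BxPC-3. Integrin expression was checked by flow cytometry beforehand. The radiotracer was incubated 1 h with 3.75 × 10^6 cells per experiment in PBS containing calcium and magnesium, with non-fat dry milk blocking. Internalization was at 37 °C. Bound and internalized fractions are expressed as % of total radioactivity, quadruplicate, mean ± SD.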

[4] = tested on: DX3puro (αvβ6 −) cells; test: Cell binding and internalization, DX3puro cells; type: cell-based; conditions: 1 h, 3.75 × 10^6 cells/experiment, mean ± SD, n = 4
Outline: as §2

[5] = Whole-body radioactivity / excretion during PET/CT study; set-up: species or system mice; conditions: female, athymic nude, mouse, in vivo, iv, 0.175 nmol per injection, total radioactivity
[6] = biological target: integrin αvβ6 (Homo sapiens, UniProt P06756+P18564); test: Competitive binding ELISA against Bt-LAP; conditions: ratio of ELISA IC50s
Outline: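 Competitive ELISAs used biotinylated LAP as ligand for integrin αvβ6 and biotinylated vitronectin for αvβ3. IC50s came from a sigmoidal fit of binding over a peptide concentration range. The ratio is αvβ3 IC50 divided by αvβ6 IC50.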

[7] = Lipophilicity logD7.4, octanol/PBS partitioning; type: physicochemical; conditions: pH 7.4
[8] = tested on: DX3puroβ6 (αvβ6 +) cells; test: Cell binding and internalization, DX3puroβ6 cells; type: cell-based
Outline: as §2

Sequence of integrin αvβ6 (P06756 31-1048): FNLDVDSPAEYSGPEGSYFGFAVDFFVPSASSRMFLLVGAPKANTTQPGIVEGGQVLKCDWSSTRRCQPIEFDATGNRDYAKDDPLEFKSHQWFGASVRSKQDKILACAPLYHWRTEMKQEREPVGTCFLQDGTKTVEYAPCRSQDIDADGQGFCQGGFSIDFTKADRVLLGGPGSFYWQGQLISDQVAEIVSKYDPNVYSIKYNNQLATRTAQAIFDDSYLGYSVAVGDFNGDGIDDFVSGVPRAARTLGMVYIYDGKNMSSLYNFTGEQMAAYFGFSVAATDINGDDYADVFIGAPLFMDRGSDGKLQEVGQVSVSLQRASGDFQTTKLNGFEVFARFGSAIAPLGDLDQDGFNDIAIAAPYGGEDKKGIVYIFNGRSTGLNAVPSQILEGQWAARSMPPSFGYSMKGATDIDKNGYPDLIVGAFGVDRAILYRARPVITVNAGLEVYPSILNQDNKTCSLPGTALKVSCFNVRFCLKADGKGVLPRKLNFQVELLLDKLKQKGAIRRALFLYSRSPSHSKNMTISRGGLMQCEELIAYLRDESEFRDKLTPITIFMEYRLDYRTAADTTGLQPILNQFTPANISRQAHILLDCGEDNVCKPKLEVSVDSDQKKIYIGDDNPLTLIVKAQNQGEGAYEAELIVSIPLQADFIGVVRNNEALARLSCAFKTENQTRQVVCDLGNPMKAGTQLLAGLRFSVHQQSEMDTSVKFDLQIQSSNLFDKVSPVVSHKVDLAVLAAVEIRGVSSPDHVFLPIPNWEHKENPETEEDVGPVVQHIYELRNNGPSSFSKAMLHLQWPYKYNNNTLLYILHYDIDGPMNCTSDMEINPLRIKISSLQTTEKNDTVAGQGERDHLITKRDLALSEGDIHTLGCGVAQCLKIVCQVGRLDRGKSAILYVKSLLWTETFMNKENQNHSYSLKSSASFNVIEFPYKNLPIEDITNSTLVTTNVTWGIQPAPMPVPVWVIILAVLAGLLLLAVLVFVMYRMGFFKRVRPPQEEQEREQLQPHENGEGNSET
Sequence of integrin αvβ6 (P18564 22-788): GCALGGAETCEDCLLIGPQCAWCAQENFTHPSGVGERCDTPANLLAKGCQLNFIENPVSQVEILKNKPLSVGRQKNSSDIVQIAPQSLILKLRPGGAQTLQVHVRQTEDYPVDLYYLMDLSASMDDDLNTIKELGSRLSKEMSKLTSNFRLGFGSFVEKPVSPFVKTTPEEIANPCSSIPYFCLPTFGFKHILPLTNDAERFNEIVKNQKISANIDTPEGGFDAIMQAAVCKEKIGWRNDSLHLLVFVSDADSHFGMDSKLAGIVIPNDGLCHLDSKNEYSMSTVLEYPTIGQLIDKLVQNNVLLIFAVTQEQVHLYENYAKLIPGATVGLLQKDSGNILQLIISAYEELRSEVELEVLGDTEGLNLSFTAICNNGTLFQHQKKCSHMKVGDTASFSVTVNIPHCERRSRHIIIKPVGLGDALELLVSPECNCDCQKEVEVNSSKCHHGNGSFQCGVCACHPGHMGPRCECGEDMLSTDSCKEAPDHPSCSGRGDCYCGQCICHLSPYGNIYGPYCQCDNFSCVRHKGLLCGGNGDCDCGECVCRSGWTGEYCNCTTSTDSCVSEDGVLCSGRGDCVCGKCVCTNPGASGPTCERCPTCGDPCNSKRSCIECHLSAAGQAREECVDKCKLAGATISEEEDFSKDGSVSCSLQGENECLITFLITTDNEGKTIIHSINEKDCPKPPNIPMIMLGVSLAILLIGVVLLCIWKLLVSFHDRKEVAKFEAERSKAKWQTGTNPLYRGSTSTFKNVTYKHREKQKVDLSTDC

CC(C)C[C@H](NC(=O)[C@H](CC(=O)O)NC(=O)CNC(=O)[C@H](CCCNC(=N)N)NC(=O)[C@H](CC(C)C)NC(=O)[C@H](CC(N)=O)NC(=O)[C@@H]1CCCN1C(=O)[C@@H](NC(=O)CNC(=O)[C@H](CC(N)=O)NC(=O)CNC(=O)CCOCCOCCOCCOCCOCCOCCOCCOCCOCCOCCOCCOCCOCCOCCOCCOCCOCCOCCOCCOCCOCCOCCOCCOCCOCCOCCOCCOCCNC(=O)CN1CCN(CC(=O)O)CCN(CC(=O)O)CC1)C(C)C)C(=O)N[C@@H](CCC(N)=O)C(=O)N[C@H](C(=O)N[C@@H](CC(C)C)C(=O)NCC(=O)N[C@@H](CCC(N)=O)C(=O)N[C@@H](CCCNC(=N)N)C(=O)N[C@H](C(=O)NCC(=O)N[C@@H](CCCNC(=N)N)C(=O)N[C@H](C(=O)NCCOCCOCCOCCOCCOCCOCCOCCOCCOCCOCCOCCOCCOCCOCCOCCOCCOCCOCCOCCOCCOCCOCCOCCOCCOCCOCCOCCOCCC(N)=O)[C@@H](C)O)C(C)C)C(C)C [[^18F]AlF NOTA-5G]
tissue uptake at 1 h ([1]; BxPC-3 tumor): 2.3 ± 0.4 %ID/g | tissue uptake at 4 h ([1]; BxPC-3 tumor): 1.8 ± 0.6 %ID/g | tissue uptake at 1 h ([1]; blood): 0.16 ± 0.03 %ID/g | tissue uptake at 4 h ([1]; blood): 0.01 ± 0.01 %ID/g | excreta dose per gram or mL at 1 h ([1]; feces): 0.7 ± 0.1 %ID/g | excreta dose per gram or mL at 4 h ([1]; feces): 5 ± 2.1 %ID/g | tissue uptake at 1 h ([1]; kidneys): 18.6 ± 6.4 %ID/g | tissue uptake at 4 h ([1]; kidneys): 12.5 ± 1.8 %ID/g | Tumor/blood ratio ([2]; 2 h p.i.): greater than 15/1 | Tumor/liver ratio ([2]; 2 h p.i.): greater than 15/1 | Tumor/pancreas ratio ([2]; 2 h p.i.): greater than 15/1 | Tumor/blood ratio ([2]; 4 h p.i.): 162/1 | Tumor/liver ratio ([2]; 4 h p.i.): 24/1 | Tumor/muscle ratio ([2]; 4 h p.i.): 6/1 | Tumor/pancreas ratio ([2]; 4 h p.i.): 18/1 | Radioactivity levels in tissues aside from kidneys and GI tract, including bone ([2]; all time points (1, 2, 4 h p.i.)): ≤ 1.6 % ID/g | Radioactivity internalized ([3]; BxPC-3, 1 h at 37 °C, abstract: of bound activity): ≥ 50% | Cell binding, % of total radioactivity bound ([3]; BxPC-3 αvβ6(+), 1 h, 3.75 × 10^6 cells/experiment, mean ± SD, n = 4): 29.1 ± 3.7% | Cell binding, % of total radioactivity bound [4]: 2% and 2.0 ± 0.2% | dose excreted at 4 h [5]: 80% | IC50-ratio (αvβ3 vs αvβ6) [6]: > 7700/1 | logD [7]: -2.34 ± 0.08 | Ratio of cell binding DX3puroβ6 vs DX3puro ([8]; 1 h): 33/1 | Ratio of internalization DX3puroβ6 vs DX3puro ([8]; 1 h at 37 °C): 96/1 | Radioactivity internalized ([8]; DX3puroβ6, 1 h at 37 °C, abstract: of bound activity): ≥ 50% | Cell binding, % of total radioactivity bound ([8]; DX3puroβ6 αvβ6(+), 1 h, 3.75 × 10^6 cells/experiment, mean ± SD, n = 4): 66% and 66.2 ± 0.8%
